# According to article PMC8851455 (ACS Omega, 2022):
# Where two headings read alike, the source gives them in different places.
# Legend:
# S. typhimurium TA100 = assay: Ames test, strain TA100; assay type: cell-based, Salmonella typhimurium; settings: for number of revertants/plate (M ± SD), positive control: 1 μg/plate
# chicken embryo = assay: Chicken embryonic assay; assay type: in vivo; settings: egg injection, day 18
# chicken fetal liver = assay: TBARs level; assay type: in vivo
# MCF-7 cells [1] = assay: MCF-7 cell proliferation assay; assay type: cell-based, human; settings: for max % RME2: highest % RME2 (relative maximum % E2) in test range 10^–12–10^–7 M
# In short: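 MCF-7 cells exposed to test compound or E2 at six concentrations from 10–12 to 10–7 M in EA-free medium. Proliferation read as MTT product absorbance at 570 nm. Three independent trials, each in triplicate. % RME2 = 100 × (OD test − OD VC)/(max OD E2 − OD VC). EC50 from curve fitting. EEF = EC50 of E2/EC50 of sample. One-way ANOVA with Dunnett's test versus E2 at each concentration.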
# [2] = tested on: S. typhimurium tester strains (TA98, TA100, and TA102); assay: Ames test, overall over three strains; assay type: cell-based, Salmonella typhimurium; settings: 5 × 10^–5 to 50 pmol/plate, with or without S9
# S. typhimurium TA98 = assay: Ames test, strain TA98; assay type: cell-based, Salmonella typhimurium
# S. typhimurium = settings: at 12.1 to 147.8 nmol/plate; cited from earlier work
# MCF-7 cells [3] = settings: at 0.001–1 μM when tested from 0.001 to 50 μM; cited from earlier work
# [4] = higher dose (0.5 mM: 450–500 μg/kg; E2 0.1 mM: 91 μg/kg)
# [5] = lower dose (0.05 mM: 45–50 μg/kg; E2 0.01 mM: 9.1 μg/kg)
# [6] = TA102 +S9, 5 × 10^–2 pmol/plate
# [7] = TA102 +S9, 5 × 10^–3 pmol/plate
# [8] = TA102 +S9, 5 × 10^–4 pmol/plate
# [9] = TA102 +S9, 5 × 10^–5 pmol/plate
# [10] = TA102 -S9, 5 × 10^–3 pmol/plate
# [11] = TA102 -S9, 5 × 10^–4 pmol/plate
# [12] = TA102 -S9, 5 × 10^–5 pmol/plate
# [13] = TA100 +S9, 5 × 10^–2 pmol/plate
# [14] = TA100 +S9, 5 × 10^–3 pmol/plate
# [15] = TA100 +S9, 5 × 10^–4 pmol/plate
# [16] = TA100 +S9, 5 × 10^–5 pmol/plate
# [17] = TA100 -S9, 5 × 10^–2 pmol/plate
# [18] = TA100 -S9, 5 × 10^–3 pmol/plate
# [19] = TA100 -S9, 5 × 10^–4 pmol/plate
# [20] = TA100 -S9, 5 × 10^–5 pmol/plate
structure (smiles),measurement,setting,value
"[N-]=[N+]=[N-].[Na+] [NaN3, reference compound]","number of revertants/plate (M ± SD), positive control","S. typhimurium TA100; TA100 -S9, control set of luteolin and apigenin",860 ± 52 ^d^** revertants/plate
same,"number of revertants/plate (M ± SD), positive control","S. typhimurium TA100; TA100 -S9, control set of quercetin and genistein",743 ± 28 ^d^** revertants/plate
O=c1cc(-c2ccc(O)c(O)c2)oc2cc(O)cc(O)c12 [luteolin],malformation rate,chicken embryo; [4],11.11%
same,number of dead chicken embryo,chicken embryo; [4],7
same,number of malformation chicken embryo,chicken embryo; [4],1
same,weights: embryo,chicken embryo; [4],20.70 ± 0.00 g
same,weights: heart,chicken embryo; [4],0.18 ± 0.05 g
same,weights: liver,chicken embryo; [4],0.49 ± 0.05 g
same,malformation rate,chicken embryo; [5],21.43%
same,mortality rate,chicken embryo; [5],12.5%
same,number of dead chicken embryo,chicken embryo; [5],2
same,number of malformation chicken embryo,chicken embryo; [5],3
same,weights: embryo,chicken embryo; [5],19.75 ± 0.75 g
same,weights: heart,chicken embryo; [5],0.19 ± 0.05 g
same,weights: liver,chicken embryo; [5],0.44 ± 0.05 g
same,TBARs value,chicken fetal liver; lower dose (0.05 mM: 45–50 μg/kg),142.56 nmol/g
same,EEF (estradiol equivalent factor),MCF-7 cells [1]; EC50 of E2 divided by that of the test compound,0.0012
same,EC50,"MCF-7 cells [1]; Homo sapiens, MCF7",8.4 nM
same,max % RME2,MCF-7 cells [1],26%
O=c1c(O)c(-c2ccc(O)c(O)c2)oc2cc(O)cc(O)c12 [quercetin],Ames test outcome (signs of mutagenicity),[2],signs of mutagenicity
same,MI,"S. typhimurium TA102; TA102 +S9, 0.5 pmol/plate",1.1
same,number of revertants/plate (M ± SD),"S. typhimurium TA102; TA102 +S9, 0.5 pmol/plate",326 ± 19 revertants/plate
same,MI,"S. typhimurium TA102; TA102 +S9, 5 pmol/plate",0.9
same,number of revertants/plate (M ± SD),"S. typhimurium TA102; TA102 +S9, 5 pmol/plate",279 ± 21 revertants/plate
same,MI,"S. typhimurium TA102; TA102 +S9, 50 pmol/plate",1.0
same,number of revertants/plate (M ± SD),"S. typhimurium TA102; TA102 +S9, 50 pmol/plate",310 ± 31 revertants/plate
same,MI,S. typhimurium TA102; [6],1.1
same,number of revertants/plate (M ± SD),S. typhimurium TA102; [6],337 ± 7 revertants/plate
same,MI,S. typhimurium TA102; [7],1.2
same,number of revertants/plate (M ± SD),S. typhimurium TA102; [7],369 ± 13 revertants/plate
same,MI,S. typhimurium TA102; [8],1.0
same,number of revertants/plate (M ± SD),S. typhimurium TA102; [8],312 ± 16 revertants/plate
same,MI,S. typhimurium TA102; [9],0.9
same,number of revertants/plate (M ± SD),S. typhimurium TA102; [9],291 ± 11 revertants/plate
same,MI,"S. typhimurium TA102; TA102 -S9, 0.5 pmol/plate",1.0
same,number of revertants/plate (M ± SD),"S. typhimurium TA102; TA102 -S9, 0.5 pmol/plate",267 ± 23 revertants/plate
same,MI,"S. typhimurium TA102; TA102 -S9, 5 pmol/plate",1.2
same,number of revertants/plate (M ± SD),"S. typhimurium TA102; TA102 -S9, 5 pmol/plate",312 ± 13 revertants/plate
same,MI,"S. typhimurium TA102; TA102 -S9, 50 pmol/plate",1.4
same,number of revertants/plate (M ± SD),"S. typhimurium TA102; TA102 -S9, 50 pmol/plate",347 ± 10 revertants/plate
same,MI,S. typhimurium TA102; [10],1.3
same,number of revertants/plate (M ± SD),S. typhimurium TA102; [10],325 ± 10 revertants/plate
same,MI,S. typhimurium TA102; [11],1.2
same,number of revertants/plate (M ± SD),S. typhimurium TA102; [11],301 ± 16 revertants/plate
same,MI,S. typhimurium TA102; [12],1.1
same,number of revertants/plate (M ± SD),S. typhimurium TA102; [12],284 ± 15 revertants/plate
same,MI,"S. typhimurium TA98; TA98 +S9, 0.5 pmol/plate",1.1
same,number of revertants/plate (M ± SD),"S. typhimurium TA98; TA98 +S9, 0.5 pmol/plate",25 ± 13 revertants/plate
same,MI,"S. typhimurium TA98; TA98 +S9, 5 pmol/plate",0.8
same,number of revertants/plate (M ± SD),"S. typhimurium TA98; TA98 +S9, 5 pmol/plate",19 ± 10 revertants/plate
same,MI,"S. typhimurium TA98; TA98 +S9, 50 pmol/plate",0.8
same,number of revertants/plate (M ± SD),"S. typhimurium TA98; TA98 +S9, 50 pmol/plate",18 ± 13 revertants/plate
same,MI,"S. typhimurium TA98; TA98 +S9, 5 × 10^–2 pmol/plate",1.0
same,number of revertants/plate (M ± SD),"S. typhimurium TA98; TA98 +S9, 5 × 10^–2 pmol/plate",23 ± 17 revertants/plate
same,MI,"S. typhimurium TA98; TA98 +S9, 5 × 10^–3 pmol/plate",1.2
same,number of revertants/plate (M ± SD),"S. typhimurium TA98; TA98 +S9, 5 × 10^–3 pmol/plate",27 ± 16 revertants/plate
same,MI,"S. typhimurium TA98; TA98 +S9, 5 × 10^–4 pmol/plate",0.8
same,number of revertants/plate (M ± SD),"S. typhimurium TA98; TA98 +S9, 5 × 10^–4 pmol/plate",18 ± 13 revertants/plate
same,MI,"S. typhimurium TA98; TA98 +S9, 5 × 10^–5 pmol/plate",0.7
same,number of revertants/plate (M ± SD),"S. typhimurium TA98; TA98 +S9, 5 × 10^–5 pmol/plate",17 ± 8 revertants/plate
same,MI,"S. typhimurium TA98; TA98 -S9, 0.5 pmol/plate",1.3
same,number of revertants/plate (M ± SD),"S. typhimurium TA98; TA98 -S9, 0.5 pmol/plate",28 ± 1 revertants/plate
same,MI,"S. typhimurium TA98; TA98 -S9, 5 pmol/plate",1.2
same,number of revertants/plate (M ± SD),"S. typhimurium TA98; TA98 -S9, 5 pmol/plate",27 ± 11 revertants/plate
same,MI,"S. typhimurium TA98; TA98 -S9, 50 pmol/plate",1.3
same,number of revertants/plate (M ± SD),"S. typhimurium TA98; TA98 -S9, 50 pmol/plate",30 ± 2 revertants/plate
same,MI,"S. typhimurium TA98; TA98 -S9, 5 × 10^–2 pmol/plate",0.8
same,number of revertants/plate (M ± SD),"S. typhimurium TA98; TA98 -S9, 5 × 10^–2 pmol/plate",19 ± 6 revertants/plate
same,MI,"S. typhimurium TA98; TA98 -S9, 5 × 10^–3 pmol/plate",1.4
same,number of revertants/plate (M ± SD),"S. typhimurium TA98; TA98 -S9, 5 × 10^–3 pmol/plate",31 ± 6 revertants/plate
same,MI,"S. typhimurium TA98; TA98 -S9, 5 × 10^–4 pmol/plate",1.2
same,number of revertants/plate (M ± SD),"S. typhimurium TA98; TA98 -S9, 5 × 10^–4 pmol/plate",27 ± 3 revertants/plate
same,MI,"S. typhimurium TA98; TA98 -S9, 5 × 10^–5 pmol/plate",1.1
same,number of revertants/plate (M ± SD),"S. typhimurium TA98; TA98 -S9, 5 × 10^–5 pmol/plate",25 ± 2 revertants/plate
same,LSI (liver somatic index),chicken embryo; [4],1.85 ± 0.21%
same,REEW (ratio of embryo to egg weight),chicken embryo; [4],0.43 ± 0.057
same,mortality rate,chicken embryo; [4],12.5%
same,number of dead chicken embryo,chicken embryo; [4],1
same,weights: embryo,chicken embryo; [4],24.06 ± 2.35 g
same,weights: heart,chicken embryo; [4],0.21 ± 0.05 g
same,weights: liver,chicken embryo; [4],0.44 ± 0.01 g
same,LSI (liver somatic index),chicken embryo; [5],2.52 ± 0.34%
same,REEW (ratio of embryo to egg weight),chicken embryo; [5],0.41 ± 0.035
same,malformation rate,chicken embryo; [5],0.0%
same,mortality rate,chicken embryo; [5],25.0%
same,number of dead chicken embryo,chicken embryo; [5],2
same,number of malformation chicken embryo,chicken embryo; [5],0
same,weights: embryo,chicken embryo; [5],22.11 ± 2.26 g
same,weights: heart,chicken embryo; [5],0.20 ± 0.02 g
same,weights: liver,chicken embryo; [5],0.56 ± 0.13 g
same,"mutagenicity in TA98, TA100, and TA102",S. typhimurium,showed mutagenicity
same,MI,"S. typhimurium TA100; TA100 +S9, 0.5 pmol/plate",1.2
same,number of revertants/plate (M ± SD),"S. typhimurium TA100; TA100 +S9, 0.5 pmol/plate",398 ± 8 revertants/plate
same,MI,"S. typhimurium TA100; TA100 +S9, 5 pmol/plate",1.2
same,number of revertants/plate (M ± SD),"S. typhimurium TA100; TA100 +S9, 5 pmol/plate",386 ± 12 revertants/plate
same,MI,"S. typhimurium TA100; TA100 +S9, 50 pmol/plate",1.1
same,number of revertants/plate (M ± SD),"S. typhimurium TA100; TA100 +S9, 50 pmol/plate",369 ± 12 revertants/plate
same,MI,S. typhimurium TA100; [13],1.1
same,number of revertants/plate (M ± SD),S. typhimurium TA100; [13],366 ± 14 revertants/plate
same,MI,S. typhimurium TA100; [14],1.1
same,number of revertants/plate (M ± SD),S. typhimurium TA100; [14],367 ± 5 revertants/plate
same,MI,S. typhimurium TA100; [15],1.1
same,number of revertants/plate (M ± SD),S. typhimurium TA100; [15],349 ± 8 revertants/plate
same,MI,S. typhimurium TA100; [16],1.1
same,number of revertants/plate (M ± SD),S. typhimurium TA100; [16],358 ± 14 revertants/plate
same,MI,"S. typhimurium TA100; TA100 -S9, 0.5 pmol/plate",1.0
same,number of revertants/plate (M ± SD),"S. typhimurium TA100; TA100 -S9, 0.5 pmol/plate",105 ± 11 revertants/plate
same,MI,"S. typhimurium TA100; TA100 -S9, 5 pmol/plate",1.0
same,number of revertants/plate (M ± SD),"S. typhimurium TA100; TA100 -S9, 5 pmol/plate",104 ± 8 revertants/plate
same,MI,"S. typhimurium TA100; TA100 -S9, 50 pmol/plate",0.9
same,number of revertants/plate (M ± SD),"S. typhimurium TA100; TA100 -S9, 50 pmol/plate",88 ± 8 revertants/plate
same,MI,S. typhimurium TA100; [17],1.1
same,number of revertants/plate (M ± SD),S. typhimurium TA100; [17],113 ± 6 revertants/plate
same,MI,S. typhimurium TA100; [18],1.0
same,number of revertants/plate (M ± SD),S. typhimurium TA100; [18],103 ± 7 revertants/plate
same,MI,S. typhimurium TA100; [19],1.0
same,number of revertants/plate (M ± SD),S. typhimurium TA100; [19],98 ± 7 revertants/plate
same,MI,S. typhimurium TA100; [20],1.0
same,number of revertants/plate (M ± SD),S. typhimurium TA100; [20],97 ± 4 revertants/plate
same,cell proliferation in the MCF-7 cells,MCF-7 cells [3],< 120%
same,TBARs value,chicken fetal liver; higher dose (0.5 mM: 450–500 μg/kg),62.48 nmol/g
same,"% RME2, no detectable EA","MCF-7 cells [1]; all test concentrations except 10^–11 M, VC + 3 SD = 18%",< 18%
same,max % RME2,MCF-7 cells [1],22%
